Source: ChEMBL document CHEMBL4196161, “Lead Optimization of 5-Aryl Benzimidazolone- and Oxindole-Based AMPA Receptor Modulators Selective for TARP γ-8” (ACS Med Chem Lett, 2018)
Converted amounts (≈) assume the structure as drawn.

Tests used:
[1] = target: GRIA1/CACNG2 (Homo sapiens, UniProt P42261+Q9Y698); experiment: Modulation of recombinant human GluA1 flop isoform/TARPgamma2 expressed in HEK293F cells assessed as blockade of glutamate-induced calcium flux by calcium 5/6 dye based FLIPR assay; type: cell-based
Summary of the method: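 HEK-293 cells transiently expressing human GluA1o cotransfected with γ-2; FLIPR calcium-flux read-out; pIC50 reported; n = 1, run in triplicate.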

[2] = target: GRIA1/CACNG8 (Homo sapiens, UniProt P42261+Q8WXS5); experiment: Modulation of recombinant human GluA1 flop isoform/TARPgamma8 expressed in HEK293F cells assessed as blockade of glutamate-induced calcium flux by calcium 5/6 dye based FLIPR assay; type: cell-based
Summary of the method: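 HEK-293 cells expressing a human GluA1o-γ-8 fusion construct; FLIPR calcium-flux read-out; pIC50 reported as mean and standard deviation of at least three assays run in triplicate.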

[3] = Hepatic extraction ratio in human liver microsomes at 1 uM measured after 60 mins in presence of NADPH by LC-MS/MS analysis; type: ADME, microsome; conditions: read-out: ERH
Summary of the method: (§1)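 Human or rat liver microsomal stability at 1 μM; results expressed as extraction ratio, i.e. predicted hepatic clearance divided by species-specific hepatic blood flow.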

[4] = Thermodynamic solubility of the compound in simulated gastric fluid at pH 1.6 incubated under stirred condition for 3 days; type: physicochemical; conditions: read-out: Therm_solubility
Summary of the method: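 Thermodynamic solubility (μM) determined in simulated gastric fluid at pH 1.6 and in fasted state simulated intestinal fluid at pH 6.5.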

[5] = Protein binding in human plasma assessed as unbound fraction at 1 uM measured after 6 hrs by equilibrium dialysis method; type: ADME, cell-free
Summary of the method: (§2)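 Human or rat plasma protein binding at 1 μM compound, expressed as fraction unbound (fub).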

[6] = Thermodynamic solubility of the compound in fasted state simulated intestinal fluid at pH 6.5 incubated under stirred condition for 3 days; conditions: read-out: Therm_solubility
[7] = Apparent permeability across apical to basolateral side in MDCK-MDR1 cells at 5 uM measured after 60 mins by LC-MS/MS analysis; type: ADME, cell-based, Canis lupus familiaris; conditions: dog
Summary of the method: (§3)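 Bidirectional apparent permeability measured in Madin–Darby canine kidney cells transfected with the MDR1 (P-gp) gene; Papp reported in ×10–6 cm/s.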

[8] = Protein binding in rat plasma assessed as unbound fraction at 1 uM measured after 6 hrs by equilibrium dialysis method; type: ADME, cell-free; summary of the method: as §2
[9] = Hepatic extraction ratio in rat liver microsomes at 1 uM measured after 60 mins in presence of NADPH by LC-MS/MS analysis; type: ADME, microsome; conditions: read-out: ERH; summary of the method: as §1
[10] = Apparent permeability across basolateral to apical side in MDCK-MDR1 cells at 5 uM measured after 60 mins by LC-MS/MS analysis; type: ADME, cell-based, Canis lupus familiaris; conditions: dog; summary of the method: as §3
[11] = Clearance in Sprague-Dawley rat at 1 mg/kg, iv administered as single dose by LC-MS/MS analysis; type: ADME, organism-based; conditions: in vivo
Summary of the method: (§4)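 Single 1 mg/kg i.v. dose as a solution to Sprague–Dawley rats (n = 3/group); vehicle 20% HP-β-CD in one study series, 1:1 PEG400/H2O in the other; plasma PK parameters derived.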

[12] = Half life in Sprague-Dawley rat at 1 mg/kg, iv administered as single dose by LC-MS/MS analysis; type: ADME, organism-based; conditions: in vivo; summary of the method: as §4
[13] = Volume of distribution at steady state in Sprague-Dawley rat at 1 mg/kg, iv administered as single dose by LC-MS/MS analysis; type: ADME, organism-based; conditions: in vivo, read-out: Vdss; summary of the method: as §4
[14] = organism: Homo sapiens; experiment: Selectivity ratio of IC50 for recombinant human GluA1 flop isoform/TARPgamma2 expressed in HEK293F cells to IC50 for recombinant human GluA1 flop isoform/TARPgamma8 expressed in HEK293F cells; type: cell-based
Summary of the method: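 Calcium-flux (FLIPR) inhibition in HEK-293 cells, giving pIC50 for each receptor. For γ-8, cells expressed a human GluA1o–γ-8 fusion construct, with at least three assays run in triplicate and reported as mean ± SD. For γ-2, cells expressed human GluA1-flop cotransfected with γ-2. The ratio compares the γ-2 IC50 with the γ-8 IC50.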

[15] = tested on: Rattus norvegicus; experiment: Ex vivo receptor occupancy at GluA/TARPgamma8 in Sprague-Dawley rat assessed as reduction in [3H]JNJ-56022486 receptor labeling in hippocampus at 10 mg/kg, po at Tmax by autoradiography relative to control; type: functional
Summary of the method: (§5)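 Rats (Sprague–Dawley, n = 2/dose group) dosed orally with suspensions in 0.5% HPMC at 3 or 10 mg/kg; hippocampal GluA/γ-8 occupancy at Tmax by ex vivo autoradiography with [3H]12 radiotracer; brain (ng/g) and plasma (ng/mL) concentrations taken at Tmax.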

[16] = Cmax in Sprague-Dawley rat at 5 mg/kg, po administered as single dose by LC-MS/MS analysis; type: ADME, organism-based; set-up: dose 5 mg/kg, route oral; conditions: in vivo
Summary of the method: (§6)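 Sprague–Dawley rats (n = 3/group) given compound as a solution in 20% HP-β-CD, 1 mg/kg i.v. and 5 mg/kg p.o.; plasma pharmacokinetics derived from these arms.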

[17] = Ratio of unbound brain to plasma concentration in Sprague-Dawley rat at 1 mg/kg, iv or 5 mg/kg, po administered as single dose by LC-MS/MS analysis; type: ADME, organism-based; conditions: brain and plasma, read-out: K(p,uu,brain)
[18] = tested on: Rattus norvegicus; experiment: Ex vivo receptor occupancy at GluA/TARPgamma8 in po dosed Sprague-Dawley rat assessed as brain concentration causing 50% reduction in [3H]JNJ-56022486 receptor labeling in hippocampus at Tmax by autoradiography; type: functional, organism-based
Summary of the method: (§7)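 Oral dose–response in Sprague–Dawley rats, n = 3/dose (8 doses in one study; vehicle 0.5% HPMC or 20% HP-β-CD); hippocampal occupancy measured at Tmax by ex vivo autoradiography using [3H]-12; EC50 expressed against plasma (ng/mL) or brain (ng/g) exposure, ED50 against dose.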

[19] = Oral bioavailability in Sprague-Dawley rat at 5 mg/kg administered as single dose by LC-MS/MS analysis; type: ADME, organism-based; conditions: in vivo; summary of the method: as §6
[20] = tested on: Rattus norvegicus; experiment: Ex vivo receptor occupancy at GluA/TARPgamma8 in po dosed Sprague-Dawley rat assessed as plasma concentration causing 50% reduction in [3H]JNJ-56022486 receptor labeling in hippocampus at Tmax by autoradiography; type: functional, organism-based; summary of the method: as §7
[21] = tested on: Rattus norvegicus; experiment: Ex vivo receptor occupancy at GluA/TARPgamma8 in po dosed Sprague-Dawley rat assessed as reduction in [3H]JNJ-56022486 receptor labeling in hippocampus measured within 10 mins by autoradiography; type: functional
[22] = Volume of distribution at steady state in Sprague-Dawley rat at 1 mg/kg, iv or 5 mg/kg, po administered as single dose by LC-MS/MS analysis; type: ADME, organism-based; conditions: in vivo, read-out: Vdss; summary of the method: as §4
[23] = tested on: Rattus norvegicus; experiment: Ex vivo receptor occupancy at GluA/TARPgamma8 in po dosed Sprague-Dawley rat assessed as plasma concentration causing reduction in [3H]JNJ-56022486 receptor labeling in hippocampus at 3 mg/kg, po at Tmax by autoradiography; type: functional, organism-based; summary of the method: as §5
[24] = tested on: Rattus norvegicus; experiment: Ex vivo receptor occupancy at GluA/TARPgamma8 in po dosed Sprague-Dawley rat assessed as plasma concentration causing reduction in [3H]JNJ-56022486 receptor labeling in hippocampus at 10 mg/kg, po at Tmax by autoradiography; type: functional, organism-based; summary of the method: as §5

Chain of GRIA1/CACNG2 (P42261 whole entry, canonical isoform): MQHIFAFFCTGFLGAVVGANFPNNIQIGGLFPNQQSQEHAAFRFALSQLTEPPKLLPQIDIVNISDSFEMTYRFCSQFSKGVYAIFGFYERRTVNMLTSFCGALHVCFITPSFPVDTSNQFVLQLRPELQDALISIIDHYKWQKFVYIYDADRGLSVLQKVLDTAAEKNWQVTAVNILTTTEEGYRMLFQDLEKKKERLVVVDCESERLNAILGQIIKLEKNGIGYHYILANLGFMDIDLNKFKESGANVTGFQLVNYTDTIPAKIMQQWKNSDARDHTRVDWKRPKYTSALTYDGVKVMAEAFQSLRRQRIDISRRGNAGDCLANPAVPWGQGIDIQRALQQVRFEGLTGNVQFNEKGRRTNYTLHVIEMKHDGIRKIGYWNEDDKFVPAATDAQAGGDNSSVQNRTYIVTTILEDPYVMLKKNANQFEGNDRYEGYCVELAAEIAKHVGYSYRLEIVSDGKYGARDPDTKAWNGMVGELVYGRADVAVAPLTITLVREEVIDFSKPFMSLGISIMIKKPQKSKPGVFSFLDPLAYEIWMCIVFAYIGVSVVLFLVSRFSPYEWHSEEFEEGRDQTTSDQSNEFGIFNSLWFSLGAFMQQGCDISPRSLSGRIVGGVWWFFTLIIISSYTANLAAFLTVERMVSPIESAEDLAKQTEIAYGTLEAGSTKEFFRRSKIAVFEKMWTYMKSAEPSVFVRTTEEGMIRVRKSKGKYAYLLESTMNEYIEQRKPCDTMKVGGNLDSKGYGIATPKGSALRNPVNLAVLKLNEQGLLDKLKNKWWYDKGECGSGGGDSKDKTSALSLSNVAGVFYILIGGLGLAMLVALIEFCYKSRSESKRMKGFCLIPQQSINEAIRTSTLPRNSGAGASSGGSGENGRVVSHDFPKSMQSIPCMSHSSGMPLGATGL
Chain of GRIA1/CACNG2 (Q9Y698 whole entry, canonical isoform): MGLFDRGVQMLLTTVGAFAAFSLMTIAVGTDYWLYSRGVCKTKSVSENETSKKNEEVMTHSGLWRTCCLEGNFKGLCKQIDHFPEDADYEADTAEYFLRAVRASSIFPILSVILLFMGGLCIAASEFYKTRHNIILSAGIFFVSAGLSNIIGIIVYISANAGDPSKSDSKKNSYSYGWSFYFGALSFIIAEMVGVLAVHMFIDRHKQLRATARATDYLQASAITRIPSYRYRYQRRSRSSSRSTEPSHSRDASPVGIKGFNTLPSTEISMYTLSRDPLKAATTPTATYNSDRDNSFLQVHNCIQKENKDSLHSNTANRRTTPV
Chain of GRIA1/CACNG8 (P42261 whole entry, the tested form may be a part, canonical isoform): as the sequence (P42261 whole entry, canonical isoform) above
Chain of GRIA1/CACNG8 (Q8WXS5 whole entry, the tested form may be a part, canonical isoform): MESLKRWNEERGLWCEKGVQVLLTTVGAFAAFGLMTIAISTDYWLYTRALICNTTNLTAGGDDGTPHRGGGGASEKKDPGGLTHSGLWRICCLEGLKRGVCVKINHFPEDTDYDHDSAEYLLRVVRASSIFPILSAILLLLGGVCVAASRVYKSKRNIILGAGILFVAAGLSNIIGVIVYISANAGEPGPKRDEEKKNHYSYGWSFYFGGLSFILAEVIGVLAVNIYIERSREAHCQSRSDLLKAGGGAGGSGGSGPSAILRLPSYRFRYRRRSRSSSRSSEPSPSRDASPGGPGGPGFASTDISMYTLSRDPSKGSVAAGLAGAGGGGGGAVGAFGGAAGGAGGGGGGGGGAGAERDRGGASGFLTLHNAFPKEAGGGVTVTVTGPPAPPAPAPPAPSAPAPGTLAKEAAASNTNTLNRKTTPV

| Compound | IC50 [1] [µM] | IC50 [2] [µM] | hepatic extraction ratio at 1 h, 1 µM [3] | solubility thermodynamic at 72 h [4] [µM] | solubility thermodynamic at 72 h [6] [µM] | Papp A→B at 1 h, 5 µM [7] [×10⁻⁶ cm/s] | hepatic extraction ratio at 1 h, 1 µM [9] | Papp B→A at 1 h, 5 µM [10] [×10⁻⁶ cm/s] | further results |
| --- | --- | --- | --- | --- | --- | --- | --- | --- | --- |
| Cc1ccccc1-c1ccc2c(c1)CC(=O)N2 | > 10 | 2.51 | – | – | – | – | – | – | – |
| O=c1[nH]c2ccc(-c3c(Cl)cccc3Cl)cc2[nH]1 | > 10 | 0.0501 | < 0.3 | < 4 | 69 (≈ 19.3 µg/mL) | 26 | 0.3 | 49 | fraction unbound at 6 h, 1 µM [5]: 0.5; fraction unbound at 6 h, 1 µM [8]: 0.6 |
| O=C1Cc2cc(-c3c(Cl)cccc3OC(F)(F)F)cc(F)c2N1 | – | 0.00251 | – | – | – | – | – | – | – |
| Cc1cc(-c2c(Cl)cncc2OC(F)F)cc2c1NC(=O)C2 | > 10 | – | < 0.3 | 140 (≈ 45.5 µg/mL) | 64 (≈ 20.8 µg/mL) | 34 | 0.4 | 66 | clearance [11]: 19 mL/min/kg; half-life [12]: 1.2 h; Vd [13]: 1.9 L/kg; Ratio IC50 [14]: > 1000; Occ [15]: 72% |
| Cc1cccc(Cl)c1-c1ccc2[nH]c(=O)[nH]c2c1 | > 10 | 0.0501 | < 0.3 | < 4 | 146 (≈ 37.8 µg/mL) | 25 | 0.6 | 32 | fraction unbound at 6 h, 1 µM [5]: 0.9 |
| COc1cccc(Cl)c1-c1ccc2[nH]c(=O)[nH]c2c1 | > 10 | 0.126 | 0.3 | 19 (≈ 5.22 µg/mL) | 142 (≈ 39 µg/mL) | 26 | 0.6 | 50 | – |
| O=c1[nH]c2ccc(-c3c(Cl)cccc3C3CC3)cc2[nH]1 | > 10 | – | < 0.3 | < 4 | 90 (≈ 25.6 µg/mL) | 10 | 0.5 | 18 | Cmax [16]: 502 ng/mL; clearance [11]: 21 mL/min/kg; fraction unbound at 6 h, 1 µM [5]: 0.2; half-life [12]: 2.7 h; Kp uu [17]: 0.3; EC50 [18]: 1611 ng/g; bioavailability [19]: 121%; EC50 [20]: 0.486 µg/mL (≈ 1.71 µM); ED50 [21]: 3.2 mg/kg; Vd [22]: 4.6 L/kg |
| O=c1[nH]c2ccc(-c3c(Cl)cncc3Cl)cc2[nH]1 | > 10 | 0.251 | < 0.3 | 42 (≈ 11.8 µg/mL) | 52 (≈ 14.6 µg/mL) | 16 | < 0.2 | 83 | – |
| N#CCc1cccc(Cl)c1-c1ccc2[nH]c(=O)[nH]c2c1 | > 10 | 0.01 | < 0.3 | 26 (≈ 7.38 µg/mL) | 230 (≈ 65.3 µg/mL) | 6.6 | 0.6 | 70 | – |
| N#Cc1cccc(Cl)c1-c1ccc2[nH]c(=O)[nH]c2c1 | > 10 | 0.251 | < 0.3 | < 4 | 5 (≈ 1.35 µg/mL) | 14 | < 0.2 | 70 | – |
| Cc1cccc(C)c1-c1ccc2[nH]c(=O)[nH]c2c1 | > 10 | – | 0.3 | 5 (≈ 1.19 µg/mL) | 276 (≈ 65.8 µg/mL) | 42 | 0.5 | 34 | clearance [11]: 9 mL/min/kg; Kp uu [17]: 0.3; bioavailability [19]: 68% |
| Cc1cc(-c2c(Cl)cncc2OC(F)(F)F)cc2c1NC(=O)C2 | > 10 | 0.00251 | < 0.3 | 11 (≈ 3.77 µg/mL) | 45 (≈ 15.4 µg/mL) | 44 | 0.5 | 51 | clearance [11]: 37 mL/min/kg; half-life [12]: 1.4 h; Vd [13]: 2.7 L/kg; Cp [23]: 87 ng/mL; ED50 [21]: 5.4 mg/kg; Ratio IC50 [14]: > 1000; Occ [15]: 86%; Cp [24]: 2050 ng/mL |
| O=c1[nH]c2ccc(-c3c(Cl)cccc3OC(F)(F)F)cc2o1 | – | 2.51 | – | – | – | – | – | – | – |
| Cc1cccc(C)c1-c1ccc2c(c1)CC(=O)N2 | > 10 | – | – | – | – | – | – | – | – |
